Measured values collected from several papers.
Target: Mitogen-activated protein kinase 14 (MAPK14, Homo sapiens, UniProt Q16539)

COc1ncccc1-c1cnn2ccc(N3CCN(C(=O)OC(C)C)CC3)nc12  remaining binding (binding, competition with immobilised ligand; 1 µM): 94%
Cn1cncc1[C@@](O)(COc1ccc(C#N)cc1-c1ccc(OC(F)(F)F)cc1)c1ccc(C#N)cc1  remaining binding (cell-free assay, competition with immobilised ligand; 1 µM): 100%
O=C(Nc1cccnn1)N1CCN([C@@H]2CCOc3cc(C(F)(F)F)ccc32)CC1  inhibition (enzyme activity, inhibitor; 20 µM): -20%
N#CC1(c2ccccn2)CCN(Cc2cc(C(=O)O)c(=O)n3ccccc23)CC1  remaining binding (cell-free assay, competition with immobilised ligand; 1 µM): 100%
O=c1[nH]c2ccccc2n1C1CCN(Cc2ccc(-c3[nH]c4cc5ncnc5cc4nc3-c3ccccc3)cc2)CC1  remaining signal (cell-free assay; 0.5 µM): 99.7%
Cc1nn(C)cc1-c1nc2c(N3CCN(Cc4ccc(Cl)cc4)CC3)c(Cl)cnc2[nH]1  remaining binding (binding, competition with immobilised ligand; 1 µM): 71%
Cc1ncc(C)n2nc(/C=C/c3nc(N4CCCC4)cc(N4CCOCC4)n3)nc12  inhibition (enzyme activity, inhibitor; 10 µM): 0%
CC(C)(C)c1cc(C=C(C#N)C#N)cc(Br)c1O  remaining activity (enzyme activity, inhibitor; 0.5 µM): 98.3%
C#Cc1n[nH]c2c(-c3cn(C(C)c4ccccn4)c(=O)[nH]c3=O)cc(F)cc12 (stereo not shown)  inhibition (enzyme activity, inhibitor; 1 µM): -4.4%
COc1cc(Cl)c(C(=O)N[C@@H](CN[C@H]2CC[C@@H](N)CC2)Cc2ccc(C#N)cc2)cc1-c1ccc(CN[C@H](C)c2ccc(C)cc2)o1  remaining activity (enzyme activity, inhibitor; 1 µM): 107%
